Data from ChEMBL document CHEMBL3232721, “4-Oxo-1,4-dihydro-quinoline-3-carboxamides as BACE-1 inhibitors: synthesis, biological evaluation and docking studies” (Eur J Med Chem, 2014).

Tests used:
Beta-secretase 1 [1] = target: T1, Beta-secretase 1 (Homo sapiens, UniProt P56817); experiment: Inhibition of BACE-1 (unknown origin) by FRET assay
Procedure, shortened: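 BACE-1 FRET kit assay following the kit protocol, with total reaction volume reduced to […]. Compounds exceeding 50% inhibition at the single-point screen were retested across several concentrations. IC50 derived from linear regression parameters, reported as the mean of at least two experiments.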

Beta-secretase 1 [2] = target: T1, Beta-secretase 1; experiment: Inhibition of BACE-1 (unknown origin) at 10 uM by FRET assay relative to control
Procedure, shortened: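 FRET-based BACE-1 activity kit used per the kit protocol, except total reaction volume was cut to […]. Each compound tested at a single concentration of 10 µM. Result given as percent inhibition of BACE-1 activity, from two independent experiments.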

HEK293 = experiment: Cytotoxicity against HEK293 cells after 72 hrs by CellTiterGlo assay; format: cell-based; conditions: Homo sapiens, HEK293, 72 h
Procedure, shortened: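 HEK293 grown in DMEM with 10% FBS, 100 units/mL penicillin and 100 units/mL streptomycin at 37 °C, 5% CO2. Seeded at 1000 cells/well in 384-well format, then exposed to test agents from a top working level of […], serially diluted threefold ten more times. Staurosporine positive control. After 72 h, CellTiter Glo reagent (10%) added and ATP luminescence read. IC50 taken from log dose–viability curves.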

T1 sequence (P56817 whole entry): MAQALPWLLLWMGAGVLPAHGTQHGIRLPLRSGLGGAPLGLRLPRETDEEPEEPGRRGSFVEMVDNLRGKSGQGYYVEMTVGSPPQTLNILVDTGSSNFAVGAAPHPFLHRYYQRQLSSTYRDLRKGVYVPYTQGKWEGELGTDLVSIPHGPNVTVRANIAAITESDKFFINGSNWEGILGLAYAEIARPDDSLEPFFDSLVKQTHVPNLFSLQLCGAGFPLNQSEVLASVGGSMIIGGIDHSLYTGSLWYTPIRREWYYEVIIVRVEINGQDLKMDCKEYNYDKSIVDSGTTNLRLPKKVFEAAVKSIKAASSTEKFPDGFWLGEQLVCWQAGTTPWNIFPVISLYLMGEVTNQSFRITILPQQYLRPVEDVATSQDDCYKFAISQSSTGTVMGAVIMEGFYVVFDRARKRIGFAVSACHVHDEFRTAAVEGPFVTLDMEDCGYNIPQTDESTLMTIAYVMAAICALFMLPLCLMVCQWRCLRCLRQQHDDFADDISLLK

Molecule `Cc1ccccc1-c1ccc2[nH]cc(C(=O)NC3CCCCC3)c(=O)c2c1` has an IC50 (Beta-secretase 1 [1]) of 11.5 µM, an inhibition (Beta-secretase 1 [2]) of 77.8% and an IC50 (HEK293) greater than 50 µM.
Molecule `COc1cccc(CNC(=O)c2c[nH]c3ccc(S(=O)(=O)Nc4cccc(C(F)(F)F)c4)cc3c2=O)c1` has an IC50 (Beta-secretase 1 [1]) of 2.2 µM, an inhibition (Beta-secretase 1 [2]) of 73.5% and an IC50 (HEK293) greater than 50 µM.
Molecule `Cc1ccccc1-c1ccc2[nH]cc(C(=O)NCc3ccc(C(F)(F)F)cc3)c(=O)c2c1` has an inhibition (Beta-secretase 1 [2]) of 38.1%.
`O=C(NCc1ccc(F)cc1)c1c[nH]c2ccc(S(=O)(=O)Nc3cccc(C(F)(F)F)c3)cc2c1=O` showed an inhibition (Beta-secretase 1 [2]) of 30.4%.
Molecule `Cc1ccccc1-c1ccc2[nH]cc(C(=O)NCc3cccnc3)c(=O)c2c1` has an inhibition (Beta-secretase 1 [2]) of 10.2%.
Molecule `O=C(NC1CCCCC1)c1c[nH]c2ccc(S(=O)(=O)Nc3cccc(C(F)(F)F)c3)cc2c1=O` has an IC50 (Beta-secretase 1 [1]) of 7.18 µM, an inhibition (Beta-secretase 1 [2]) of 65.6% and an IC50 (HEK293) greater than 50 µM.
With `Cc1ccccc1-c1ccc2[nH]cc(C(=O)NCc3ccco3)c(=O)c2c1` the inhibition (Beta-secretase 1 [2]) was 32.9%.
Molecule `Cc1ccccc1-c1ccc2[nH]cc(C(=O)NCc3cccc(C(F)(F)F)c3)c(=O)c2c1` has an IC50 (Beta-secretase 1 [1]) of 6.18 µM, an inhibition (Beta-secretase 1 [2]) of 67.4% and an IC50 (HEK293) greater than 50 µM.
Work on `O=C(NCc1ccco1)c1c[nH]c2ccc(S(=O)(=O)Nc3cccc(C(F)(F)F)c3)cc2c1=O` yielded an IC50 (Beta-secretase 1 [1]) of 1.61 µM, an inhibition (Beta-secretase 1 [2]) of 71.1% and an IC50 (HEK293) greater than 50 µM.
Molecule `O=C(NCc1cccc(F)c1)c1c[nH]c2ccc(S(=O)(=O)Nc3cccc(C(F)(F)F)c3)cc2c1=O` has an IC50 (Beta-secretase 1 [1]) of 1.85 µM, an inhibition (Beta-secretase 1 [2]) of 84.6% and an IC50 (HEK293) greater than 50 µM.
`Cc1ccccc1-c1ccc2[nH]cc(C(=O)NCc3cccc(F)c3)c(=O)c2c1` was tested, and the inhibition (Beta-secretase 1 [2]) was 12.3%.
Work on `COc1ccc(CNC(=O)c2c[nH]c3ccc(S(=O)(=O)Nc4cccc(C(F)(F)F)c4)cc3c2=O)cc1` yielded an IC50 (Beta-secretase 1 [1]) of 7.04 µM, an inhibition (Beta-secretase 1 [2]) of 50.4% and an IC50 (HEK293) greater than 50 µM.
Work on `Cc1ccccc1-c1ccc2[nH]cc(C(=O)NCc3cccc(Br)c3)c(=O)c2c1` yielded an IC50 (Beta-secretase 1 [1]) of 1.89 µM, an inhibition (Beta-secretase 1 [2]) of 77.6% and an IC50 (HEK293) greater than 50 µM.
Work on `O=C(NCc1ccc2c(c1)OCO2)c1c[nH]c2ccccc2c1=O` yielded an inhibition (Beta-secretase 1 [2]) of 11.3%.
In the case of `O=C(NCc1cccnc1)c1c[nH]c2ccc(S(=O)(=O)Nc3cccc(C(F)(F)F)c3)cc2c1=O`, the inhibition (Beta-secretase 1 [2]) is reported as 35.7%.
For `CN[C@@H]1C[C@H]2O[C@@](C)([C@@H]1OC)n1c3ccccc3c3c4c(c5c6ccccc6n2c5c31)C(=O)NC4` [STAUROSPORINE], the IC50 (HEK293) was 0.056 µM.
